The record followed here is PubChem BioAssay.

Molecules are shown by their SMILES. The source made the active and inactive calls.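 Rule for the calls, unless noted: active = potentiation averaged over duplicate wells exceeding buffer-only control mean by more than 3 SD; inactive = the rest.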

Chain of Potassium voltage-gated channel subfamily KQT member 1 (Homo sapiens) (P51787 whole entry, looked up): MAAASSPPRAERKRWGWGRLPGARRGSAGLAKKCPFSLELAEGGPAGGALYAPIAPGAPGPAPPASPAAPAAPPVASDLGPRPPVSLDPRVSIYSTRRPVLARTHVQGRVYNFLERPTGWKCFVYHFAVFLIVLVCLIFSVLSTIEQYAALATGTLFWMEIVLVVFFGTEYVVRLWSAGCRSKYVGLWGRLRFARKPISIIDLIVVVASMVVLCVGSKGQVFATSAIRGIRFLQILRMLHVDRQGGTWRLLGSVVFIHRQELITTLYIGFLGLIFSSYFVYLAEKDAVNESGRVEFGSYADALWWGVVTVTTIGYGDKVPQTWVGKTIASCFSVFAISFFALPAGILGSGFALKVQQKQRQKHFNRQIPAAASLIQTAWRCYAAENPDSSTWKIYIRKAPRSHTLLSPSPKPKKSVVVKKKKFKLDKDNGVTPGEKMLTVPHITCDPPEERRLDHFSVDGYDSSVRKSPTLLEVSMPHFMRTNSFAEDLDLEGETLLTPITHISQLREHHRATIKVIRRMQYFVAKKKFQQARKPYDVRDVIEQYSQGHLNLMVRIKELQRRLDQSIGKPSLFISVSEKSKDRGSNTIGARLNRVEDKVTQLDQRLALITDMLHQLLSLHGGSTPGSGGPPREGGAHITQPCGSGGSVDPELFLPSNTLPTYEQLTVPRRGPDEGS

Test system in the first experiment: not listed separately
The experiment in a line: nonspecific flux increase, KCNQ1-free cells – parental CHO cells, counter-screen for KCNQ1 potentiator project (AID 493006;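 active = duplicate-averaged activation above buffer control mean plus 5 SD of those controls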;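 for activation: fluorescence ratio of max minus min over baseline after K+ and Tl+ depolarization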). To be noted: parental CHO-K1 cells, FluxOR thallium flux, at 10 µM; active compounds read high. The gist of the method: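 Material: parental CHO-K1 cells, FluxOR dye-loaded; Also added: Potassium/thallium depolarization pulse; Schedule: overnight 37 °C plating, 90 min dye, 20 min dark compound; Signal: kinetic FluxOR fluorescence, 10 s baseline, 110 s after stimulus.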
In general terms: The purpose of a counterscreen is to sort out artefacts and off-target activity.
In the case of `Cc1ccc(C2=CSC3=NS(=O)(=O)CCN23)cc1`, the result was inactive.

As for `CCCN(C(=O)c1cn(-c2ccccc2)nc1-c1ccc(OC)cc1)C1CCS(=O)(=O)C1` (stereo not given), the outcome was inactive.

As to `Cc1ccc(C(=O)COC(=O)COc2ccccc2C)cc1`, the outcome was inactive.

Turning to `COc1ccc(C(=O)c2ccc(OC)c(N)c2)cc1N`, the activation is 162% (active).

On to `COc1cc(C(=O)NNC(=O)C2CC2)cc(OC)c1OC`, for which the outcome was inactive.

With `CCC1(c2ccc(Cl)cc2)NC(=S)N(c2ccc(C)cc2)N1` (stereo not given), the activation was 574% (active).

`Cc1ccccc1NC(=S)NNC(=O)c1csc2c1CCC(C)C2` (stereo not given): the activation is 174% (active).

Consider `CCC(/C=N/NC(=O)C1COc2ccccc2O1)CC` (stereo not given), for which the result was inactive.

In the case of `Fc1cccc(/C=N/Nc2ccc3ccccc3n2)c1`, the outcome was inactive.

On to `CCOC(=O)c1c(NC(=S)NC(=O)c2ccco2)sc2c1CCCC2`, for which the outcome was inactive.

In the case of `O=C(/C=C/c1ccco1)Nc1scc(-c2ccccc2)c1C(=O)O`, the outcome was inactive.

In the case of `O=C(CN(Cc1ccccc1Cl)C(=O)c1csnn1)NC1CCCC1`, the result was inactive.

As for `Cn1ccnc1C(OC(=O)c1ccc(Cl)cc1)C(F)(F)F` (stereo not given), the result was inactive.

For `O=C(COC(=O)C12CC3CC(CC(C3)C1)C2)NCCCc1ccccc1`, the result was inactive.

In the case of `Nc1c(-c2ccccc2)cnc2c(-c3ccccc3)cnn12`, the outcome was inactive.

Consider `CCn1c(CC(=O)Nc2ccccc2)nnc1SCC(=O)Nc1nncs1`, for which the outcome was inactive.

On to `Cc1[nH]n(-c2ccc(Cl)cc2)c(=O)c1/C=N/c1nnc(-c2ccccc2)s1`, for which the activation is 678% (active).

As to `C=CCn1c(=S)[nH]c2ccc(Br)cc2c1=O`, the activation was 208% (active).

As to `O=C(CCOc1ccccc1)Nc1ccnn1C1CCN(Cc2ccc(CO)o2)CC1`, the result was inactive.

For `COc1cc2c(cc1OC)CN(C(=O)COc1ccccc1[N+](=O)[O-])CC2`, the result was inactive.

For the molecule `COc1ccc(C)cc1NC(=O)C(=O)NNC(=O)COc1ccc(Cl)cc1`, the activation was 166% (active).

On to `C/C(=N\NC(=O)c1cccc(F)c1)c1ccc(Br)s1`, for which the result was inactive.

On to `O=C(COC(=O)C1CCC(=O)N1)Nc1ccc(Oc2ccccc2)cc1` (stereo not given), for which the outcome was inactive.

`CCOc1ccc2c(c1)C(NC(C)=O)C(=O)N2CCN1CCOCC1` (stereo not given): the outcome was inactive.

For `O=C(NCc1ccccc1)c1onc(CSc2ccc(F)cc2)c1C(=O)NCCCN1CCOCC1`, the result was inactive.

For the molecule `CCc1nnc(NC(=O)CCC(=O)N2CCN(C3CCCCC3)CC2)s1`, the result was inactive.

With `O=C(NNC(=S)NC(=O)c1sc2ccccc2c1Cl)c1ccc(Cl)cc1`, the activation is 320% (active).

As for `Cc1cc(C)nc(CCNC(=O)c2cc(COc3ccccc3)on2)n1`, the outcome was inactive.

For the molecule `CCN(CC)CCCNC(=O)c1[nH]c2ccccc2c1Sc1ccc(Cl)cc1`, the result was inactive.

As for `CN(C)CCNC(=O)c1ccc2c(=O)n(Cc3ccc(Cl)cc3)c(=S)[nH]c2c1`, the result was inactive.

Turning to `CCc1ccc(/C=N/NC(=O)Cc2cccn2C)cc1`, the result was inactive.

Take `COc1cccc(N(C(=O)Cn2nnc(-c3ccc(C)o3)n2)C(C(=O)NC2CCCC2)c2ccncc2)c1` (stereo not given): the outcome was inactive.

Consider `Cc1ccc(NC(=S)NC(=O)c2cncc(Br)c2)cc1Cl`, for which the activation was 323% (active).

For the molecule `O=C(NCc1ccccc1)/C(=C/c1ccccc1)NC(=O)c1ccco1`, the outcome was inactive.

Consider `Cc1cccc(S(=O)(=O)Nc2cccc3c2C(=O)c2ccccc2-3)c1`, for which the outcome was inactive.

Turning to `CC1Cc2ccccc2N1C(=S)NC(=O)c1cccc(Br)c1` (stereo not given), the activation is 726% (active).

As for `CCNC(=S)N=Nc1c(O)n(Cc2ccc(Cl)cc2)c2ccccc12`, the result was inactive.

Take `N#Cc1ccccc1Oc1ccccc1C=O`: the activation was 143% (active).

As to `CCOC(=O)c1sc2ncnc(NCC(c3cccs3)N(C)C)c2c1C` (stereo not given), the activation is 255% (active).

Consider `Cc1c(CN2CCN(C)C(CCO)C2)[nH]c2c(Cl)cccc12` (stereo not given), for which the outcome was inactive.

For a further experiment, the target named is Potassium voltage-gated channel subfamily KQT member 1 (Homo sapiens) (UniProt P51787). Description: enhancement of KCNQ1 channel thallium flux – FluxOR thallium flux, CHO cells, duplicates, confirmation (AID 493007).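 For outcome: cells depolarized by a potassium plus thallium sulfate stimulus after compound.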 To be noted: KCNQ1 cell line, FluxOR thallium flux fluorescence, at 10 µM; active compounds read high, % of reference activator effect, buffer zero. The gist of the method:
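System: KCNQ1-expressing CHO cell line; technique: kinetic thallium influx fluorescence with FluxOR dye, 10 s baseline, 110 s post-stimulus; timing: dye 90 min then compound 20 min, both at room temperature; controls: buffer-only wells as 0% and R-L3 activator as 100%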
As for `Cc1ccc(C2=CSC3=NS(=O)(=O)CCN23)cc1`, the outcome was inactive.

With `CCCN(C(=O)c1cn(-c2ccccc2)nc1-c1ccc(OC)cc1)C1CCS(=O)(=O)C1` (stereo not given), the result was inactive.

Consider `Cc1ccc(C(=O)COC(=O)COc2ccccc2C)cc1`, for which the outcome was inactive.

For the molecule `COc1ccc(C(=O)c2ccc(OC)c(N)c2)cc1N`, the potentiation is 38.5% (active).

On to `COc1cc(C(=O)NNC(=O)C2CC2)cc(OC)c1OC`, for which the result was inactive.

Regarding `CCC1(c2ccc(Cl)cc2)NC(=S)N(c2ccc(C)cc2)N1` (stereo not given), the potentiation was 302% (active).

For the molecule `Cc1ccccc1NC(=S)NNC(=O)c1csc2c1CCC(C)C2` (stereo not given), the potentiation is 30% (active).

As for `CCC(/C=N/NC(=O)C1COc2ccccc2O1)CC` (stereo not given), the outcome was inactive.

Turning to `Fc1cccc(/C=N/Nc2ccc3ccccc3n2)c1`, the outcome was inactive.

Consider `CCOC(=O)c1c(NC(=S)NC(=O)c2ccco2)sc2c1CCCC2`, for which the result was inactive.

`O=C(/C=C/c1ccco1)Nc1scc(-c2ccccc2)c1C(=O)O`: the outcome was inactive.

Regarding `O=C(CN(Cc1ccccc1Cl)C(=O)c1csnn1)NC1CCCC1`, the outcome was inactive.

Consider `Cn1ccnc1C(OC(=O)c1ccc(Cl)cc1)C(F)(F)F` (stereo not given), for which the outcome was inactive.

For `O=C(COC(=O)C12CC3CC(CC(C3)C1)C2)NCCCc1ccccc1`, the result was inactive.

Regarding `Nc1c(-c2ccccc2)cnc2c(-c3ccccc3)cnn12`, the result was inactive.

Take `CCn1c(CC(=O)Nc2ccccc2)nnc1SCC(=O)Nc1nncs1`: the outcome was inactive.

For `Cc1[nH]n(-c2ccc(Cl)cc2)c(=O)c1/C=N/c1nnc(-c2ccccc2)s1`, the potentiation was 182% (active).

With `C=CCn1c(=S)[nH]c2ccc(Br)cc2c1=O`, the potentiation is 51% (active).

Regarding `O=C(CCOc1ccccc1)Nc1ccnn1C1CCN(Cc2ccc(CO)o2)CC1`, the result was inactive.

Take `COc1cc2c(cc1OC)CN(C(=O)COc1ccccc1[N+](=O)[O-])CC2`: the outcome was inactive.

For the molecule `COc1ccc(C)cc1NC(=O)C(=O)NNC(=O)COc1ccc(Cl)cc1`, the potentiation was 195% (active).

Take `C/C(=N\NC(=O)c1cccc(F)c1)c1ccc(Br)s1`: the outcome was inactive.

As for `O=C(COC(=O)C1CCC(=O)N1)Nc1ccc(Oc2ccccc2)cc1` (stereo not given), the outcome was inactive.

As for `CCOc1ccc2c(c1)C(NC(C)=O)C(=O)N2CCN1CCOCC1` (stereo not given), the result was inactive.

As for `O=C(NCc1ccccc1)c1onc(CSc2ccc(F)cc2)c1C(=O)NCCCN1CCOCC1`, the outcome was inactive.

As to `CCc1nnc(NC(=O)CCC(=O)N2CCN(C3CCCCC3)CC2)s1`, the result was inactive.

As for `O=C(NNC(=S)NC(=O)c1sc2ccccc2c1Cl)c1ccc(Cl)cc1`, the potentiation was 168% (active).

Turning to `Cc1cc(C)nc(CCNC(=O)c2cc(COc3ccccc3)on2)n1`, the result was inactive.

With `CCN(CC)CCCNC(=O)c1[nH]c2ccccc2c1Sc1ccc(Cl)cc1`, the potentiation is 73% (active).

Consider `CN(C)CCNC(=O)c1ccc2c(=O)n(Cc3ccc(Cl)cc3)c(=S)[nH]c2c1`, for which the potentiation is 25% (active).

As to `CCc1ccc(/C=N/NC(=O)Cc2cccn2C)cc1`, the result was inactive.

On to `COc1cccc(N(C(=O)Cn2nnc(-c3ccc(C)o3)n2)C(C(=O)NC2CCCC2)c2ccncc2)c1` (stereo not given), for which the outcome was inactive.

As to `Cc1ccc(NC(=S)NC(=O)c2cncc(Br)c2)cc1Cl`, the potentiation was 246% (active).

For `O=C(NCc1ccccc1)/C(=C/c1ccccc1)NC(=O)c1ccco1`, the outcome was inactive.

As for `Cc1cccc(S(=O)(=O)Nc2cccc3c2C(=O)c2ccccc2-3)c1`, the potentiation was 43.5% (active).

`CC1Cc2ccccc2N1C(=S)NC(=O)c1cccc(Br)c1` (stereo not given): the potentiation was 224% (active).

As to `CCNC(=S)N=Nc1c(O)n(Cc2ccc(Cl)cc2)c2ccccc12`, the potentiation was 37% (active).

In the case of `N#Cc1ccccc1Oc1ccccc1C=O`, the potentiation is 39.5% (active).

Consider `CCOC(=O)c1sc2ncnc(NCC(c3cccs3)N(C)C)c2c1C` (stereo not given), for which the potentiation was 87% (active).

For the molecule `Cc1c(CN2CCN(C)C(CCO)C2)[nH]c2c(Cl)cccc12` (stereo not given), the outcome was inactive.
